Experiment [1] concerns the target Histone-lysine N-methyltransferase EZH2 (Homo sapiens) (UniProt Q15910). Nature of the experiment: Inhibition of EZH2 (unknown origin) using H3K27me peptide as substrate at 100 uM preincubated for 15 mins followed by substrate/[3H]SAM addition by liquid scintillation counting analysis relative to control. The essentials:
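Enzyme in modified Tris buffer, 15 min at room temperature, then H3K27me peptide plus [3H]-SAM added to start. Stopped with cold SAM (final 0.5 mM), transferred to FlashPlate for at least 1 h at room temperature, washed with water/0.1% Tween-20, then scintillation counting.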

For experiment [2], the target named is T1, Histone-lysine N-methyltransferase SETD7 (Homo sapiens, UniProt Q8WTS6).
T1 sequence (Q8WTS6 whole entry): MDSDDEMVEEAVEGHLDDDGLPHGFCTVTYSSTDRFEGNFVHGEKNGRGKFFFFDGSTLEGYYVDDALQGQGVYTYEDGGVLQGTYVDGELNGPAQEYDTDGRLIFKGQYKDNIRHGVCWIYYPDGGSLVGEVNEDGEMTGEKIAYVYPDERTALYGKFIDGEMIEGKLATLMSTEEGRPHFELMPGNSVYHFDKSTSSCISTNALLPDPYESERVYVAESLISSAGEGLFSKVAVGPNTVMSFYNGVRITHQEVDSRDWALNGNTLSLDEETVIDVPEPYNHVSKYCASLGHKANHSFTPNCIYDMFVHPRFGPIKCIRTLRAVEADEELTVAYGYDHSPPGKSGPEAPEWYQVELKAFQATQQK
Nature of the experiment: Competitive inhibition of SET7 (unknown origin) after 60 mins by AlphaLISA method in presence of SAM.

Experiment [3] concerns the target DNA (cytosine-5)-methyltransferase 1 (Homo sapiens) (UniProt P26358). Briefly: Inhibition of DNMT1 (unknown origin) using poly(dI-DC) as substrate at 100 uM preincubated for 15 mins followed by substrate and [3H]SAM addition measured after 120 mins by microbeta counting analysis relative to control. Summed up:
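Radioactive methylation assay in modified Tris buffer with poly(dI-dC) substrate. Enzyme held 15 min at room temperature, then substrate and [3H]-SAM added. Reaction run 120 min at 37 °C, then moved to 0.5% PEI-pretreated filter plates, washed with water under vacuum and counted. Maximum = enzyme plus substrate; minimum = substrate only.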

For experiment [4], the target named is Histone-lysine N-methyltransferase, H3 lysine-36 specific (Homo sapiens) (UniProt Q96L73). Nature of the experiment: Inhibition of NSD1 (unknown origin) at 100 uM preincubated for 15 mins followed by substrate/[3H]-SAM addition measured after 4 hrs by liquid scintillation counting analysis relative to control. The essentials:
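Enzyme in modified Tris buffer, 15 min at room temperature, then substrate and [3H]-SAM added. After 4 h, cold SAM stop, transfer to PEI-pretreated GF/B filter plate, water washes under vacuum, then scintillation counting.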

Experiment [5] deals with T2, N-lysine methyltransferase KMT5A (Homo sapiens) (UniProt Q9NQR1).
T2 sequence (whole entry): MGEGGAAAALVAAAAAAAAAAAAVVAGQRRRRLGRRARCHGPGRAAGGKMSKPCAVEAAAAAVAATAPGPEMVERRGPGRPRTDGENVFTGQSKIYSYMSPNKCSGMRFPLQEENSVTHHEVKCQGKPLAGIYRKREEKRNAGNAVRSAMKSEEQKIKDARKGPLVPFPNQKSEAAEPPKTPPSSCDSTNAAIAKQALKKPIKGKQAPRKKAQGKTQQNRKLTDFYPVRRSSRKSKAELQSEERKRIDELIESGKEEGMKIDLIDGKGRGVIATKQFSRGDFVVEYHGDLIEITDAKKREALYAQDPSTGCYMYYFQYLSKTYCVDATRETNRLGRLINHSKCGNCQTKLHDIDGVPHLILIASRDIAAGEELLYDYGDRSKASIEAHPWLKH
Nature of the experiment: Inhibition of SETD8 (unknown origin) at 100 uM preincubated for 15 mins measured after 120 mins by microbeta counting analysis in presence of [3H]-SAM relative to control. Summed up: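 Compounds added in DMSO and enzyme held 15 min at room temperature in modified Tris buffer. Reaction started with peptide plus [3H]-SAM and stopped with cold SAM after 120 min. Transferred to streptavidin FlashPlate for at least 60 min, washed with water/0.1% Tween-20, then counted.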

Experiment [6] concerns the target T3, Histone-lysine N-methyltransferase EHMT2 (Homo sapiens) (UniProt Q96KQ7).
T3 sequence (whole entry): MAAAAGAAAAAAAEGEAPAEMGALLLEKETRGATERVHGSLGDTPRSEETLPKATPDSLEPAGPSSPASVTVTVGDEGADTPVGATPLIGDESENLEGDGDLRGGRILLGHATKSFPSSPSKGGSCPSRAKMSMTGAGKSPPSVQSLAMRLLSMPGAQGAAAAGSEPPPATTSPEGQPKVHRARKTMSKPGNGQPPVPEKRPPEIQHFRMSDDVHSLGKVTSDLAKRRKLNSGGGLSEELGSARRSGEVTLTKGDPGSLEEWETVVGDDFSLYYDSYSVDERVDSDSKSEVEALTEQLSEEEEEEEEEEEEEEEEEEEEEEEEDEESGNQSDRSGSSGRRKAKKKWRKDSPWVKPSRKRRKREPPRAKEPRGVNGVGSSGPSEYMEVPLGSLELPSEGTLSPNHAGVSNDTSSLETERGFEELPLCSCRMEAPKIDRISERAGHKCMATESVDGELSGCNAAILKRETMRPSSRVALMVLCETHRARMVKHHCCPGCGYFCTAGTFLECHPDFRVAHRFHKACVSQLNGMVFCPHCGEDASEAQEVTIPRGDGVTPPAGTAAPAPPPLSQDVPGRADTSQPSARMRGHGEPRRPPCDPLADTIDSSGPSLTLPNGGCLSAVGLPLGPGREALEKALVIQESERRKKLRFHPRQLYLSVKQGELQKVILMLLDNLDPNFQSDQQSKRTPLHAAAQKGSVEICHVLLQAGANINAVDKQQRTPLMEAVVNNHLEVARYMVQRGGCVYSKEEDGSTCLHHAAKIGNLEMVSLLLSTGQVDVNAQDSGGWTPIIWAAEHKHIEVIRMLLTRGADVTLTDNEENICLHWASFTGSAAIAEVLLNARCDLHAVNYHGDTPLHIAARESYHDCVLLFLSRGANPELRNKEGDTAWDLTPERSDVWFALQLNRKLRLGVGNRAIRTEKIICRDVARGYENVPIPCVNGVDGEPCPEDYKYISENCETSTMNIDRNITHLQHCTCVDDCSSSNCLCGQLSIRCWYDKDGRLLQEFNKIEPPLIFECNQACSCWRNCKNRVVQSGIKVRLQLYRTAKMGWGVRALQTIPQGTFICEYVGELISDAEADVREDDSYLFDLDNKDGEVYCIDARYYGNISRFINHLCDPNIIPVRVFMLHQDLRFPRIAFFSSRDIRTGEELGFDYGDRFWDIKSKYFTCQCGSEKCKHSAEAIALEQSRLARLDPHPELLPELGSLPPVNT
Nature of the experiment: Inhibition of G9a (unknown origin) at 100 uM preincubated for 15 mins followed by substrate addition measured after 60 mins by AlphaLISA method relative to control. The essentials: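 AlphaLISA in modified Tris buffer: compounds (DMSO) with enzyme 15 min at room temperature, then substrate mix added for 60 min at room temperature. Acceptor and donor bead mix added for 60 min in subdued light, then Alpha signal read.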
(Alpha assays give light when donor and acceptor beads are brought close together.)

The target of experiment [7] is T1, Histone-lysine N-methyltransferase SETD7. Nature of the experiment: Inhibition of SET7 (unknown origin). The essentials:
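AlphaLISA: purified SET7 in modified Tris buffer 15 min at room temperature, compounds added in DMSO, then substrate solution added for 60 min. Acceptor and donor beads incubated 60 min at room temperature in the dark, then Alpha-mode read. Inhibition % = (Max−Signal)/(Max−Min)×100; low control received assay buffer instead of enzyme.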

The next experiment deals with SUD4. Briefly: Cytotoxicity against human SU-DHL4 cells assessed as inhibition of cell proliferation after 120 hrs by alamar blue assay. It counts as functional, cell-based. The essentials: (§1)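 Cells seeded at approximately 2*10^4 per well in 100 µL medium, grown overnight, then exposed for about 120 h to 0–100 µM in DMSO. MCF7 and HCT116 read by MTT: 2 h at 37 °C, crystals dissolved in DMSO, absorbance 490 nm with 630 nm reference. HL60, MV4-11 and DHL4 read by alamarBlue, fluorescence ex 544/em 590 nm. Signals normalized to control wells.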
In general terms: Alamar Blue is a resazurin reagent that responds to reducing activity.

The test system of a further experiment is MCF7. Nature of the experiment: cells. Particulars: Homo sapiens, MCF7, 120 h.
Experiment [8] concerns the target DNMT3A2/3L complex (Homo sapiens) (UniProt Q9Y6K1+Q9UJW3). Briefly: Inhibition of DNMT3A/3L (unknown origin) using IDT-01 sequence 1/IDT-01 sequence 2 as substrate at 100 uM preincubated for 15 mins followed by substrate addition measured after 4 hrs by liquid scintillation counting analysis relative to control. It is filed as protein-complex assay. The essentials: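 Radioactive methylation assay in modified Tris buffer with IDT-01 Sequence 1 and Sequence 2 as substrates. Enzyme preincubated 15 min at room temperature before substrate added. After 4 h at room temperature, stopped with cold SAM, then transferred to FlashPlate and read by liquid scintillation counting.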

Another experiment deals with HL-60. Briefly: cells. Particulars: Homo sapiens, HL-60, 120 h.
A further experiment concerns HCT-116. Nature of the experiment: Cytotoxicity against human HCT116 cells assessed as inhibition of cell proliferation after 120 hrs by MTT assay.
The target in experiment [9] is Histone-lysine N-methyltransferase, H3 lysine-79 specific (Homo sapiens) (UniProt Q8TEK3). Nature of the experiment: Inhibition of DOT1L (unknown origin) at 100 uM preincubated for 15 mins followed by oligonucleosomes/SAM addition measured after 30 mins by AlphaLISA method relative to control.
The next experiment has as its system MV4-11. Nature of the experiment: Cytotoxicity against human MV4-11 cells assessed as inhibition of cell proliferation after 120 hrs by alamar blue assay. It counts as functional, cell-based. The essentials: as §1

pIC50: −log10 of the molar value. The source made the active and inactive calls. The calls are words filed in the database; no cut-off is given here.

Sequence of Histone-lysine N-methyltransferase, H3 lysine-36 specific (Homo sapiens) (Q96L73 whole entry): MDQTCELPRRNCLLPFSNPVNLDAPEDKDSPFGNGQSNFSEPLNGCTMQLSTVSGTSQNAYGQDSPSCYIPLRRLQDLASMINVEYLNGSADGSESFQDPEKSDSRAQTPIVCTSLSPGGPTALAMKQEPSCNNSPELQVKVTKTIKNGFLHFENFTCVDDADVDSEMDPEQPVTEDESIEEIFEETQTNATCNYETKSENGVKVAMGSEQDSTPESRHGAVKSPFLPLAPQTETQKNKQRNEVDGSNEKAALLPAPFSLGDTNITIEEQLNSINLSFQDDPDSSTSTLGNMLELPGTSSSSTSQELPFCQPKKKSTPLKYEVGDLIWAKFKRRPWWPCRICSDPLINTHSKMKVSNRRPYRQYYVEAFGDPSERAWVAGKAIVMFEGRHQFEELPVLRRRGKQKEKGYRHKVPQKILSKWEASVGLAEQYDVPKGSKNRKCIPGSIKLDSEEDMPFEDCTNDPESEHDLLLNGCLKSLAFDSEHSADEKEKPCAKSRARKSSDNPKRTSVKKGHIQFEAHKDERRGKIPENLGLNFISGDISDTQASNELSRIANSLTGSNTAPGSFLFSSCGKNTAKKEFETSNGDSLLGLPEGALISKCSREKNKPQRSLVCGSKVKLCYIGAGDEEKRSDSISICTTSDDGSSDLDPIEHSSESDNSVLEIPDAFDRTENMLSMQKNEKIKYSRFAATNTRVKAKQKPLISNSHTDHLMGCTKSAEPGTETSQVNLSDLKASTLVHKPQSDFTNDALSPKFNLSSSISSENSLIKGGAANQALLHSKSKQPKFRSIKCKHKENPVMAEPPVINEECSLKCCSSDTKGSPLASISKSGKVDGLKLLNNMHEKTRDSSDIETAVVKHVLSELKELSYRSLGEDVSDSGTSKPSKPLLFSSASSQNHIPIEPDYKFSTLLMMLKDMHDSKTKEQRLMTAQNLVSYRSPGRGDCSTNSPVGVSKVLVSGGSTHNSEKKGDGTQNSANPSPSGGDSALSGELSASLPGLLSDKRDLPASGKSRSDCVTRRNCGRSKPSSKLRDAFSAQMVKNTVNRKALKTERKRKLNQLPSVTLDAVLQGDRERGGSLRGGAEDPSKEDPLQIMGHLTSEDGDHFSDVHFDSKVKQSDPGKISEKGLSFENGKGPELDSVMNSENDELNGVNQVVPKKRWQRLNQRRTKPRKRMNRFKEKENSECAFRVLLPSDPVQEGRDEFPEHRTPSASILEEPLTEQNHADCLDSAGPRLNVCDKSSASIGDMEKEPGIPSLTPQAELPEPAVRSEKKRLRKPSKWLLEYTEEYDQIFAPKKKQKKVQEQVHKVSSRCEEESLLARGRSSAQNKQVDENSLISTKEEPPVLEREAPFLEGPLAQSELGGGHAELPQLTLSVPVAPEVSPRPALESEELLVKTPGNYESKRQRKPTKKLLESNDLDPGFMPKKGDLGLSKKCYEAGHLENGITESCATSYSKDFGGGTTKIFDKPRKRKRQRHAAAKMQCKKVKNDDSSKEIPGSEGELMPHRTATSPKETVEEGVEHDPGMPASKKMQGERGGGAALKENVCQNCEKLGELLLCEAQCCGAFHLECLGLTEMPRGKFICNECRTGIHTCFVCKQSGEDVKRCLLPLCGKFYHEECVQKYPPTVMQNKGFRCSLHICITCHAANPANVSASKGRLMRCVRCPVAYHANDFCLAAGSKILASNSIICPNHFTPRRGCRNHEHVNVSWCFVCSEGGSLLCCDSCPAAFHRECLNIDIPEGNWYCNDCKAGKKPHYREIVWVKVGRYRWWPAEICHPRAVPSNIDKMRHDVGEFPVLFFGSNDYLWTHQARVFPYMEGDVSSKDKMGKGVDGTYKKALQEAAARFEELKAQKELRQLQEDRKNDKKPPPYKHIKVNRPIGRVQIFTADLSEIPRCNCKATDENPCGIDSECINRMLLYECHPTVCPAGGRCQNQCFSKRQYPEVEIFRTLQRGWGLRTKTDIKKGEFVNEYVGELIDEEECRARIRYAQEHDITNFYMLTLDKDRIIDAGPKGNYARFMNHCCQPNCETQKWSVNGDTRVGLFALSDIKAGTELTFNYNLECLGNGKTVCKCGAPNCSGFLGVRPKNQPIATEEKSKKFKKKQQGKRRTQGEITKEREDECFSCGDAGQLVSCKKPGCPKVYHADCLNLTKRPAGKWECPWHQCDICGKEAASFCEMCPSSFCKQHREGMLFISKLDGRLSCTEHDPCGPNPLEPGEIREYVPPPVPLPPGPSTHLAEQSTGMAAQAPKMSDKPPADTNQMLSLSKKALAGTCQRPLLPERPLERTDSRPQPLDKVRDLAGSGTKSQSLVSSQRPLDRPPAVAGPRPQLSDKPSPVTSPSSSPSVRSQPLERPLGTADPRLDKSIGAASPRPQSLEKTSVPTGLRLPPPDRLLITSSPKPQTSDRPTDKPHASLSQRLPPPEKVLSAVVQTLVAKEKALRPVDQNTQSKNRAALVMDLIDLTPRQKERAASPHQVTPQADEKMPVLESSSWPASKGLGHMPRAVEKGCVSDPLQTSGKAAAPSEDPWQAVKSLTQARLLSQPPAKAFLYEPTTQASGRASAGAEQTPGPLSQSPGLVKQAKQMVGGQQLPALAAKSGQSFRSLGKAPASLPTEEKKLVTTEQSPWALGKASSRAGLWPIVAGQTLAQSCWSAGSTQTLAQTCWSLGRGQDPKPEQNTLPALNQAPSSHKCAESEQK
Sequence of Histone-lysine N-methyltransferase EZH2 (Homo sapiens) (Q15910 whole entry, looked up): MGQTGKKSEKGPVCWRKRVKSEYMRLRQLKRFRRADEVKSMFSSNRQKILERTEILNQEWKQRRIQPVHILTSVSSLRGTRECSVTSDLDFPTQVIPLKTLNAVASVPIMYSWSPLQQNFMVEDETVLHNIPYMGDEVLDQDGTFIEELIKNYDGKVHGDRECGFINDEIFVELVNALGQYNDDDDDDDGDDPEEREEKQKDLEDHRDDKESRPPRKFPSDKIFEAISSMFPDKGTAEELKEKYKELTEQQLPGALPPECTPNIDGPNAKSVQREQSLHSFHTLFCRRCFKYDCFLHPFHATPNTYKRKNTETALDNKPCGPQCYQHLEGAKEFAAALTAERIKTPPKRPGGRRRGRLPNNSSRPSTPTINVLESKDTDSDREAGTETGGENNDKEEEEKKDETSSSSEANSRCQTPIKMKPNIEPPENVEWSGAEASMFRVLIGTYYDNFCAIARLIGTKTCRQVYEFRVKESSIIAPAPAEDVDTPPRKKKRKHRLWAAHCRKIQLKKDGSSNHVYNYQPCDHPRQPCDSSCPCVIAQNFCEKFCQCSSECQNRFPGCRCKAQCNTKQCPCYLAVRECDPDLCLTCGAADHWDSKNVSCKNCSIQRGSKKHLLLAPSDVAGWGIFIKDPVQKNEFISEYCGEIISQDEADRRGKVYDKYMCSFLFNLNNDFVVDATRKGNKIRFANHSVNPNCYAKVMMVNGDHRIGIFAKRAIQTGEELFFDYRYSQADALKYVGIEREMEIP
Sequence of DNA (cytosine-5)-methyltransferase 1 (Homo sapiens) (P26358 whole entry): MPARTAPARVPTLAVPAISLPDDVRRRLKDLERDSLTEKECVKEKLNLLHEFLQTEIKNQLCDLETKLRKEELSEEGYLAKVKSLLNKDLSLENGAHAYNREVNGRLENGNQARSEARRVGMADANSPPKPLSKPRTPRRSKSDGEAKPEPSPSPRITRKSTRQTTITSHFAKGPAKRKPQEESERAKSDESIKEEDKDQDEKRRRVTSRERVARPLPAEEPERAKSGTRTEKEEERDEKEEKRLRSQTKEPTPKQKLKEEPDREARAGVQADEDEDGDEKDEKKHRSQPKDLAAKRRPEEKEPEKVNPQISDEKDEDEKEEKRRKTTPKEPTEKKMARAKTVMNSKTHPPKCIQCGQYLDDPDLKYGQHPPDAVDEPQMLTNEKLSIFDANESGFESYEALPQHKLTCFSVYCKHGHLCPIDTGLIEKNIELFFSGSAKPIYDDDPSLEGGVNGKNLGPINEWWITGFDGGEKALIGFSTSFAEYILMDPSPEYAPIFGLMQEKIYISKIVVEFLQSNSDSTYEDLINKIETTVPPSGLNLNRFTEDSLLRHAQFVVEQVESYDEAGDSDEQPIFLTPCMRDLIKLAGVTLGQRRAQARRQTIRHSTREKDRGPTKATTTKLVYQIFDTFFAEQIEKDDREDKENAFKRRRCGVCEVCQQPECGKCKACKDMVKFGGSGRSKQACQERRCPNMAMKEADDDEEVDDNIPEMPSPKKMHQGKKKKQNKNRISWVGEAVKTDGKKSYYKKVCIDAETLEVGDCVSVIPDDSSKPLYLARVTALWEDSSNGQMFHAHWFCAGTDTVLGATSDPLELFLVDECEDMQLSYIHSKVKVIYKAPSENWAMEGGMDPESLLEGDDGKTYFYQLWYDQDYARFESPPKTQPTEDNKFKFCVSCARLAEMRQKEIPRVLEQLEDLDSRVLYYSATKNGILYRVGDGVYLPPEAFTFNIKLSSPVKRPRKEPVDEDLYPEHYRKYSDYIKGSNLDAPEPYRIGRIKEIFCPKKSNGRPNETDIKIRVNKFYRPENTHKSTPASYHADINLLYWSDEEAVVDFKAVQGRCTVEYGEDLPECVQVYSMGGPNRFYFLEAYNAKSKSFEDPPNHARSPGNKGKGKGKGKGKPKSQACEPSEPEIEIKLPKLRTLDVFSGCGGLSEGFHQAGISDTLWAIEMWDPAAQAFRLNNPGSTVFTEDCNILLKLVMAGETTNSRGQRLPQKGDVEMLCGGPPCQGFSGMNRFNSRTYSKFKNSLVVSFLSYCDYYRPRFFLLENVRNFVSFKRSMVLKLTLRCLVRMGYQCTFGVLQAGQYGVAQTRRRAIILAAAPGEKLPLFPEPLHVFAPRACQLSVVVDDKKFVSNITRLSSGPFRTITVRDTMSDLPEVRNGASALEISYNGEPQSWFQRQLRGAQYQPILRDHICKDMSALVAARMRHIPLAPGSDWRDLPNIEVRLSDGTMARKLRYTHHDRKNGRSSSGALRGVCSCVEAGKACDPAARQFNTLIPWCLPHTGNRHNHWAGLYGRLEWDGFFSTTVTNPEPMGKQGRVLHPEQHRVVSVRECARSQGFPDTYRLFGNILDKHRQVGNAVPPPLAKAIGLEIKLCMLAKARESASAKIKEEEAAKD

On to `COC(=O)c1c(N)sc(C(=O)Nc2cccc([N+](=O)[O-])c2)c1C`, for which the inhibition in experiment [1] was found to be 19.6%; in experiment [3] it was 9.82%; in experiment [4], 25.1%; in experiment [5] it was 45.5%; in [6], 29.9%. Besides, in experiment [2], the pIC50 is 5.31.

Consider `CN1CCC(=C2c3ccccc3C=Cc3ccccc32)CC1` [CYPROHEPTADINE], for which, in experiment [7], the pIC50 was 4.70.

As for `CCOC(=O)c1c(N)sc(C(=O)Nc2cccc([N+](=O)[O-])c2)c1C`, the inhibition entry in the experiment with SUD4 and in the experiment on HCT-116 was “inactive” throughout. Further, the inhibition in experiment [1] is 19.6%; in experiment [8] it was -4.25%; in experiment [3], 16.1%; in experiment [4], 27.2%; in experiment [5], 40.9%; in experiment [9], -5.42%. Moreover, the inhibition entry in the experiment with MV4-11 is “Dose-dependent effect”; in [6], -0.71%. Besides, the pIC50 was 5.34 in experiment [2], 4.96 in the experiment with MCF7 and 4.78 with HL-60.

As for `O=C(Nc1cccc([N+](=O)[O-])c1)c1ccc2c(c1)OCO2`, the pIC50 in experiment [2] was 4.21.

The inhibition is the change of the read-out against control, counted positive when it falls. Usually pIC50 stands for the negative decadic logarithm of the IC50, by convention in mol/L.
